# Screens: PubChem BioAssay, Sanford-Burnham Center for Chemical Genomics
# Rows were chosen to be rich in hits. Some 2.4% of all compounds tested hit in one or more screens of this group.
# Scp1 inh: blocks human Scp-1 phosphatase activity; Q9GZU7; Recombinant Scp1, phosphopeptide, malachite green phosphate absorbance; inhibition, % at 20 µM; 340,000 compounds, 0.88% hits; AID 493091;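 active = inhibition above about 50% at 20 µM, limit read from the data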;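 note: plate controls were DMSO wells with enzyme for no effect and wells lacking enzyme for full effect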
# Target sequence (Q9GZU7 76-261 limits assumed): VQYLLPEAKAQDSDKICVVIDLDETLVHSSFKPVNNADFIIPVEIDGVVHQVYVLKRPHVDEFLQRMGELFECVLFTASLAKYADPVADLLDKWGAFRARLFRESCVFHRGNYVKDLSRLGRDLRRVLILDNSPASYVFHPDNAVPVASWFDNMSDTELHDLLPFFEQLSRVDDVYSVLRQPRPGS
#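 Test system: SCP-1 catalytic domain; Buffer or medium: Acidic Tris acetate buffer with magnesium and detergent; Also added: Phosphorylated 17-residue peptide substrate; Compound: single 20 µM dose, 1% DMSO; Schedule: enzyme reaction 45 min at room temperature, colour 5 min, stabilisation 30 min; Signal: Phosphate-binding colour reagent, absorbance read at 630 nm.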
# STEP block: inhibitors of human striatal-enriched phosphatase STEP | P54829 | recombinant STEP, OMFP fluorogenic substrate, fluorescence | inhibition, % at 20 µM | 360,000 compounds, 0.25% hits;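 active = inhibition at 20 µM, scaled per plate between control wells, above about 37%, limit read from the data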;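 note: 0% = DMSO with enzyme and substrate and 100% = substrate only without enzyme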
#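 Test system: STEP tyrosine phosphatase / Reagent: OMFP at 25 µM / Doses: 20 µM, 1% DMSO / Read-out: percent inhibition scaled to no-enzyme and uninhibited-enzyme controls, plate-pattern corrected / Detection: FITC-channel fluorescence of OMFP product / Medium: Bis-Tris buffer pH 6.0, 2.5 mM DTT, 0.005% Tween 20 / Schedule: 20 min at room temperature, dark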
# SUMO1-SIM PPI: SUMO1-SIM interaction modulation | SUMO1 binding to a labelled peptide, TR-FRET, 1 h | P63165 | 360,000 compounds, 0.33% hits | inhibition, % at 20 µM; in the data active = inhibition above about 37%
# Target sequence (P63165 whole entry, looked up): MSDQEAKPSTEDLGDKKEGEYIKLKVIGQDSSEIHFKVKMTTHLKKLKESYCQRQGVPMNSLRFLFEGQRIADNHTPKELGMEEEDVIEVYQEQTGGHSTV
# LMPTP block: blocks human LMPTP phosphatase. recombinant LMPTP-A, OMFP fluorogenic substrate, fluorescence intensity. inhibition, % at 20 µM. 360,000 compounds, 0.22% hits;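 active = compounds that cut the enzyme signal by at least half of the control window in the single-dose screen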;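 note: plate controls were DMSO wells with enzyme plus substrate for no effect and substrate without enzyme for full effect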
# Target sequence (P24666 whole entry, looked up): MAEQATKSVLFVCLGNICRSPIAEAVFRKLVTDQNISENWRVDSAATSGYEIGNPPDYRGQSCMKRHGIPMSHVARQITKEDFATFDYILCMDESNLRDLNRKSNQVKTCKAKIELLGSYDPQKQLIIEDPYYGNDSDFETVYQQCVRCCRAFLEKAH
#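 Test system: LMPTP-A phosphatase enzyme; input: 0.625 nM LMPTP-A final; reagent: OMFP substrate, 400 µM final; compound dosing: 20 µM single dose, 3% DMSO; incubation: 50 min dark incubation at room temperature; measured by: endpoint fluorescence intensity from OMFP dephosphorylation; measure: % inhibition relative to no-enzyme and uninhibited control wells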
# NadD block: inhibitors of Staphylococcus aureus NadD. purified NadD enzyme, colorimetric absorbance read-out. inhibition, % at 20 µM. 360,000 compounds, 0.78% hits. AID 602399; in the data active = inhibition above about 26%
# DNMT1 inh: blocks human DNA methyltransferase DNMT1; P26358; inhibition (reported as % activation of signal), % at 10 µM; 360,000 compounds, 0.83% hits; DNMT1 molecular beacon, Hinp1I cleavage, fluorescence; AID 588458; in the data active = inhibition above about 50%
# NadD conf: confirmation of Staphylococcus aureus NadD inhibitors; purified S. aureus NadD, colorimetric enzyme assay; 2,000 compounds, 13% hits; inhibition, % at 20 µM; AID 624309; shares compounds with NadD block; in the data active = inhibition mostly above about 42%, no sharp cut-off; inactive = mostly below about 42%
# Active calls of the source: *; . = no result given.
SMILES,Scp1 inh,STEP block,SUMO1-SIM PPI,LMPTP block,NadD block,DNMT1 inh,NadD conf
CCCC[C@@H]1Cc2[nH][nH]c(=O)c2[C@H](c2ccc(C(C)C)cc2)O1,.,.,6.3,-1.3,38.1*,.,5.7
COc1ccccc1NC(=O)C(C)OC(=O)C1CC(=O)N(c2ccc3c(c2)OCCO3)C1 (stereo unspecified),-6.7,-0.2,2.1,0.3,-1.8,1.7,.
Cc1ccc(Oc2ccc3c(c2)C(=O)N(c2ccc(S(=O)(=O)Nc4nccs4)cc2)C3=O)cc1,0.2,2.6,-13.4,2.6,44.4*,1.7,46.4
N=c1c(C(=O)NCCc2ccccc2)cc2c(=O)n3ccccc3nc2n1CC1CCCO1 (stereo unspecified),-7.1,2.3,-38.2,1.2,0.7,0.9,.
COc1cc(C#Cc2c(-c3cncn3C)n(C)c3ccc(-c4ccc(OC)nc4)cc23)cc(OC)c1,16.6,1.1,-2.4,7.3,35.7*,-49.6,14.3
Cc1cc2nc(-c3ccc(F)cc3)c(Cc3cccc(Cl)c3)n2c(C)c1Br,.,.,16.2,1.8,69.4*,.,29.0
CC(C(=O)Nc1ccc([N+](=O)[O-])cc1Cl)N1CCN(S(=O)(=O)c2cccs2)CC1 (stereo unspecified),4.8,0.1,-10.4,0.7,5.7,-6.7,.
COc1ccc(C)cc1S(=O)(=O)Nc1cc2c3c(c1)CCN3C(=O)CC2,3.4,1.5,2.3,0.0,-4.2,-1.2,.
NC1=NC(=O)/C(=C/c2cc(Br)c(O)c(Br)c2)S1,8.4,3.2,-13.0,-6.8,-4.7,2.5,.
O=C(COC(=O)c1c2c(nc3ccccc13)/C(=C/c1ccco1)CC2)NC1CCCC1,77.8*,18.4,18.0,47.5,52.3*,86.4*,64.0*
CCOc1cc(/C=C(\CC(=O)O)c2nc3ccccc3s2)ccc1OCC(=O)Nc1cccc(C(F)(F)F)c1,-4.6,-3.1,13.5,3.3,37.4*,-7.5,11.5
CCN(CC)CCCn1c(=S)[nH]c2ncccc2c1=O,-6.0,4.4,1.8,-1.3,-2.1,9.6,.
Cc1ccc(/C=C2\SC(=S)N(CCCC(=O)Nc3cccc(C(=O)O)c3)C2=O)cc1,40.0,7.1,-10.2,1.8,16.1,1.8,.
CCOc1ccccc1NC(=O)C(OC(=O)c1ccccc1)c1ccccc1 (stereo unspecified),-14.6,-2.5,-2.1,2.5,-5.4,2.0,.
CN(C)CCNC(=O)C(=O)NCC(c1ccc2c(c1)OCO2)N1CCN(c2ccc(F)cc2)CC1 (stereo unspecified),-3.8,0.4,-2.2,-5.1,-10.0,0.4,.
O=C(Nc1nccs1)c1cccc(N2C(=O)c3cccc4c([N+](=O)[O-])ccc(c34)C2=O)c1,-1.6,-1.6,-14.1,-2.9,37.5*,78.1*,10.2
O=C(Nc1nc(-c2ccccc2)cs1)c1ccc(=O)[nH]c1,-0.7,-1.7,5.8,-0.1,-3.3,-5.3,.
Cc1ccc(-c2csc(N3CCN(c4ccc5nc(-c6ccncc6)n(CCN6CCCCC6)c5c4)CC3)n2)cc1,-1.3,3.0,-28.1,1.7,20.0,-15.8,.
Clc1cccc(Cc2c(-c3cccc(Br)c3)nc3ccc(Br)cn23)c1,.,-4.2,-1.6,1.4,30.2*,16.2,43.7
O=C(O)C1C2CCC(O2)C1C(=O)NCc1ccccc1Br (stereo unspecified),-1.4,0.4,-0.1,0.1,5.4,2.6,.
COc1ccc(/C(C)=N/NC(=O)c2ccncc2)cc1[N+](=O)[O-],-9.9,8.0,-21.5,1.2,-2.6,6.0,.
NC(=O)CSc1nnc(COc2ccc3ccccc3c2)o1,3.0,-1.4,2.4,-2.2,0.3,20.2,.
CC(C)C[C@H]1CNC(=S)N1C[C@H]1CCCN1C[C@H](Cc1ccccc1)N1C[C@H](Cc2ccc(O)cc2)N(CC2CCCCC2)C1=S,.,12.2,1.9,5.3,35.2*,-17.1,-0.3
Cc1cc2nc(-c3ccccc3)c(Cc3cccc(Cl)c3)n2c(C)c1Br,.,.,7.6,1.9,37.5*,.,25.5
C[C@H](CO)N1C[C@H](C)[C@@H](CN(C)C(=O)Nc2ccc(C(F)(F)F)cc2)Oc2ccc(NC(=O)Nc3ccccc3)cc2C1=O,12.3,-1.7,4.5,1.9,17.4,-18.4,.
SMILES,Scp1 inh,STEP block,SUMO1-SIM PPI,LMPTP block,NadD block,DNMT1 inh,NadD conf
O=C(NC1CCCC1)C1CCN(C(=O)NCc2ccccc2)CC1,0.6,0.4,3.0,-0.3,3.8,0.3,.
NC(=O)[C@@H]1CC2(CC(c3cccc(NC(=O)CC(c4ccccc4)c4ccccc4)c3)=NO2)CN1C(=O)COc1ccc(Cl)cc1 (stereo partly specified),-5.6,-0.6,2.4,2.0,38.7*,-11.3,26.8
COc1ccc(C(=O)Nc2cccc(/C=C(\CCC(=O)O)c3nc4ccccc4s3)c2)cc1,5.8,-6.6,-2.6,4.6,54.6*,-5.7,29.4
COc1ccccc1Cc1c(-c2ccco2)nc2ccc(Cl)cn12,.,0.3,3.6,6.4,29.7*,25.0,6.5
COc1ccccc1C(=O)NCC(=O)NCc1cc(=O)n(C)c(=O)n1C,3.1,-1.2,1.8,-0.6,61.8*,2.1,-2.8
N=C(N)c1ccc(Cl)cc1,0.6,-1.8,1.6,-1.2,-5.3,-0.5,.
CC(Sc1nc2c(c(=O)[nH]1)CCCC2)C(=O)Nc1ccc(Br)cn1 (stereo unspecified),-7.1,-4.1,12.3,-1.7,3.8,0.8,.
O=C(CCSc1nnc(-c2ccco2)o1)Nc1ccc(Cl)cc1,-19.9,-2.1,2.9,-0.4,-9.4,-5.3,.
O=C1C=C(Nc2cccnc2)c2ccccc2C1=O,1.1,9.5,-12.3,7.1,14.3,41.3,.
CCCNS(=O)(=O)c1ccc(OC)c(Cl)c1Cl,0.0,-1.1,-5.1,-1.2,-3.4,2.9,.
CCOc1ccc(NS(=O)(=O)c2ccc(Cl)c(N=Nc3c(O)[nH]c(=S)[nH]c3=O)c2)cc1Br,.,7.1,6.4,0.8,38.8*,-7.0,63.0*
CCN(CC)CCNC(=O)c1ccc(NC(=O)c2cc(-c3ccco3)nc3ccccc23)cc1,15.3,0.7,-19.4,4.7,3.8,19.9,.
CO/N=C/CC(=O)c1ccc([N+](=O)[O-])c(CS(=O)(=O)c2ccc(Cl)cc2)c1,-14.2,1.2,-36.6,0.2,27.1,-5.3,.
CC(C)Nc1nc(NCCN2CCCC2)c2sc(-c3ccccc3)cc2n1,.,7.5,-57.3,51.9*,34.5*,-10.9,-20.8
